According to ChEMBL document CHEMBL1158477, “Synthesis, in vivo evaluation, and molecular modeling studies of new pyrazolo[5,1-c][1,2,4]benzotriazine 5-oxide derivatives. Identification of a bifunctional hydrogen bond area related to the inverse agonism” (J Med Chem, 2009):
pKi: −log10 of the molar value.

Columns and labels:
Bos taurus = species on record: Bos taurus; assay: Displacement of [3H]flumazenil from GABAA/Benzodiazepine receptor in bovine brain at 10 uM
Outline: (§1)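 Bovine brain membranes; displacement of specific [3H]flumazenil (Ro15-1788) binding. Percent inhibition measured at 10 μM; Ki determined only when inhibition at that concentration exceeded 80%. Ki given as mean ± SEM of five determinations.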

[1] = Displacement of [3H]flumazenil from GABAA/Benzodiazepine receptor in bovine brain; design: species or system Bos taurus; outline: as §1
Mus musculus [2] = assay: Effect on motor coordination in CD1 albino mouse assessed as number of falls form rotarod at 10 mg/kg, po […] measured for 30 seconds after 30 mins of dosing by rotarod test; type: functional; settings: 10 mg/kg
Outline: (§2)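 Rota-rod in male CD-1 mice with a pretest. Test substance given po in 1% CMC; falls from the rotating rod counted over 30 s, assessed 30 min after treatment.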

Mus musculus [3] = assay: Effect on motor coordination in CD1 albino mouse assessed as number of falls form rotarod at 30 mg/kg, po […] measured for 30 seconds after 30 mins of drug infusion by rotarod test; type: functional; settings: 30 mg/kg; outline: as §2
Mus musculus [4] = assay: Anticonvulsant activity against pentylenetetrazole-induced shock in CD1 albino mouse assessed as shock latency at 10 mg/kg, po preincubated for 30 mins before pentylenetetrazole challenge measured for 30 mins (RVb=253.1 +/- 13 seconds); type: functional; settings: 10 mg/kg
Mus musculus [5] = assay: Anticonvulsant activity against pentylenetetrazole-induced shock in CD1 albino mouse assessed as shock latency at 30 mg/kg, po preincubated for 30 mins before pentylenetetrazole challenge measured for 30 mins (RVb=253.1 +/- 13 seconds); type: functional; settings: 30 mg/kg
Mus musculus [6] = assay: Anticonvulsant activity against pentylenetetrazole-induced convulsions in CD1 albino mouse assessed as convulsion latency at 10 mg/kg, po preincubated for 30 mins before pentylenetetrazole challenge measured for 30 mins (RVb=599 +/- 37.6 seconds); type: functional; settings: 10 mg/kg
Mus musculus [7] = assay: Anticonvulsant activity against pentylenetetrazole-induced convulsions in CD1 albino mouse assessed as convulsion latency at 30 mg/kg, po preincubated for 30 mins before pentylenetetrazole challenge measured for 30 mins (RVb=599 +/- 37.6 seconds); type: functional; settings: 30 mg/kg
Mus musculus [8] = assay: Effect on spontaneous motility in CD1 albino mouse assessed as number of movement on plane board at 10 mg/kg, po after 30 mins by hole-board test; type: functional; settings: 10 mg/kg
Outline: (§3)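 Hole-board test in male CD-1 mice: animals placed singly on the board and allowed to explore panel and holes. Test run 30 min after po dosing in 1% CMC (10 mL/kg). Hole entries (curiosity) and plane movements (spontaneous motility) counted; 10 mice per group, compared with CMC controls.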

Mus musculus [9] = assay: Effect on spontaneous motility in CD1 albino mouse assessed as number of movement on plane board at 30 mg/kg, po after 30 mins by hole-board test; type: functional; settings: 30 mg/kg; outline: as §3
Mus musculus [10] = assay: Effect on spontaneous motility in CD1 albino mouse assessed as number of movement on plane board at 50 mg/kg, po after 30 mins by hole-board test; type: functional; outline: as §3
Mus musculus [11] = assay: Effect on spontaneous motility in CD1 albino mouse assessed as number of movement on plane board at 100 mg/kg, po after 30 mins by hole-board test; type: functional; outline: as §3
Mus musculus [12] = assay: Effect on explorative capacity in CD1 albino mouse assessed as curiosity-related number of head plugging activity on hole at 10 mg/kg, po after 30 mins by hole-board test; type: functional; settings: 10 mg/kg; outline: as §3
Mus musculus [13] = assay: Effect on explorative capacity in CD1 albino mouse assessed as curiosity-related number of head plugging activity on hole at 30 mg/kg, po after 30 mins by hole-board test; type: functional; settings: 30 mg/kg; outline: as §3
Mus musculus [14] = assay: Effect on explorative capacity in CD1 albino mouse assessed as curiosity-related number of head plugging activity on hole at 50 mg/kg, po after 30 mins by hole-board test; type: functional; outline: as §3
Mus musculus [15] = assay: Effect on explorative capacity in CD1 albino mouse assessed as curiosity-related number of head plugging activity on hole at 100 mg/kg, po after 30 mins by hole-board test; type: functional; outline: as §3

Activity (Bos taurus)	pKi [1]	SMILES	further results
10%	–	[O-][n+]1nc2ccnn2c2cc(-c3ccccc3)ccc21	–
> 80%	6.02	[O-][n+]1nc2c(I)cnn2c2cc(-c3ccccc3)ccc21	–
> 80%	8.35	COc1ccc(COc2ccc3c(c2)n2ncc(I)c2n[n+]3[O-])cc1	–
> 80%	8.76	COc1ccccc1COC(=O)c1cnn2c1n[n+]([O-])c1ccc(Oc3ccccc3)cc12	–
> 80%	8.64	COc1ccccc1COC(=O)c1ccc2c(c1)n1ncc(C)c1n[n+]2[O-]	–
> 80%	7.17	[O-][n+]1nc2c(-c3ccsc3)cnn2c2cc(Oc3ccccc3)ccc21	–
> 80%	9.07	CCOc1ccc2c(c1)n1ncc(C(=O)OCc3cccs3)c1n[n+]2[O-]	–
> 80%	9.51	CCOc1cnn2c1n[n+]([O-])c1ccc(C(=O)OCc3ccccc3OC)cc12	–
> 80%	6.10	[O-][n+]1nc2c(Br)cnn2c2cc(-c3ccccc3)ccc21	–
> 80%	7.96	[O-][n+]1nc2c(I)cnn2c2cc(OCc3ccc(Cl)cc3)ccc21	–
> 80%	7.03	[O-][n+]1nc2c(I)cnn2c2cc(Oc3ccc4ccccc4c3)ccc21	–
> 80%	9.38	COc1ccccc1COc1ccc2c(c1)n1ncc(I)c1n[n+]2[O-]	–
> 80%	8.68	CCOC(=O)c1cnn2c1n[n+]([O-])c1ccc(OCc3ccccc3)cc12	–
> 80%	7.92	CCOC(=O)c1cnn2c1n[n+]([O-])c1ccc(Oc3ccccc3)cc12	–
> 80%	8.85	Cc1ccc2c(c1)n1ncc(C(=O)OCc3cccs3)c1n[n+]2[O-]	–
–	6.22	CC(Oc1ccc2c(c1)n1ncc(I)c1n[n+]2[O-])c1ccccc1 (stereo in doubt; (+)-16)	Activity (Mus musculus [2]): 2.5; Activity (Mus musculus [3]): 1.3; Activity (Mus musculus [4]): 543.7 s; Activity (Mus musculus [5]): 345.3 s; Activity (Mus musculus [6]): 733.5 s; Activity (Mus musculus [7]): 607.7 s; Activity (Mus musculus [8]): 55.5; Activity (Mus musculus [9]): 59.7; Activity (Mus musculus [10]): 62.9; Activity (Mus musculus [11]): 80; Activity (Mus musculus [12]): 25.1; Activity (Mus musculus [13]): 31.9; Activity (Mus musculus [14]): 39.3; Activity (Mus musculus [15]): 30.4
> 80%	7.37	[O-][n+]1nc2c(Cl)cnn2c2cc(Oc3ccccc3)ccc21	–
> 80%	–	CC(Oc1ccc2c(c1)n1ncc(I)c1n[n+]2[O-])c1ccccc1 (racemic)	–
> 80%	8.18	[O-][n+]1nc2c(I)cnn2c2cc(OCc3ccccc3OC(F)(F)F)ccc21	–
